Positions of bridges follow the written chain, without caps; N, C: chain ends. No end group written: not given here. *: point of attachment. Biotin = O=C1N[C@H]2[C@H](CS[C@H]2CCCCC(=O)*)N1; Ahx = NCCCCCC(=O)O
Key:
OCN^−/− mice [1] = test: ICV delivery of OCN into OCN^−/− mice: OPC/OL numbers and myelin proteins; type: in vivo, mouse; settings: ICV 100 ng/day for 10 days
Procedure, shortened: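 OCN−/− mice received synthesized mouse OCN at 100 ng/day, or PBS, by ICV infusion for 10 days. For proliferation, BrdU at 100 μg/g was given i.p. 2 days before sacrifice, and sections were co-stained for BrdU/PDGFRα. For differentiation, BrdU at 200 μg/g was pulsed for four consecutive days from the start of treatment, with BrdU/CC1 co-staining at the end. Positive cells were counted per 0.25 mm2 in CC.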

[2] = OCN level in CC and SC after ICV delivery into OCN^−/− mice; type: in vivo, mouse; settings: ICV infusion 100 ng/day for 10 days, n = 5
[3] = target: human GPR37 overexpressed on HEK293-based cells (human) (UniProt O15354); test: saturation binding of biotinylated ligand to transfected cells
human GPR37 [4] = target: T1, human GPR37 (Homo sapiens, UniProt O15354); test: PRESTO-Tango β-arrestin recruitment, GPR37-transfected HTLA cells; type: cell-based
T1 sequence (O15354 27-613): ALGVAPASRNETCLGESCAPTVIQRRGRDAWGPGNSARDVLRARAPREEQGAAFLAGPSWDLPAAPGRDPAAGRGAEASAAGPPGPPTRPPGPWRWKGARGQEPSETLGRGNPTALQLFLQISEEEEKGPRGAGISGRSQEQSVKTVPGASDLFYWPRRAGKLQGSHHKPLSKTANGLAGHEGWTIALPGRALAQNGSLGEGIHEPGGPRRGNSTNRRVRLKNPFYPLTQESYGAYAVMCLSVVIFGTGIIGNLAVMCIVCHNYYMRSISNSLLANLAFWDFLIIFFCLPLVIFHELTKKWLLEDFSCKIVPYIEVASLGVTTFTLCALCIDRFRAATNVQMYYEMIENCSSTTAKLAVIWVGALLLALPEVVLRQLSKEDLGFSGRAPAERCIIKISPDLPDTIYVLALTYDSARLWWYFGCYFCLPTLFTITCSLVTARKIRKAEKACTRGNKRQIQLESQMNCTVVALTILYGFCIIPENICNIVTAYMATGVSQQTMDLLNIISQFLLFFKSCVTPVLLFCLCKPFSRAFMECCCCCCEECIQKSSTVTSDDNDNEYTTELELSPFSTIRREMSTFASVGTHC
Procedure, shortened: (§1)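 HTLA cells (HEK293 carrying a tTA-luciferase reporter and β-arrestin2–TEV), kept under puromycin 2 μg/ml plus hygromycin B 100 μg/ml, expressing GPR37-Tango or GPR37L1-Tango. Seeded on poly-L-lysine; the next day given graded OCN concentrations in assay buffer for 24 h. Luciferase reagent (20-fold diluted) added for 15–20 min at 20–25°C; luminescence read as RLU. Concentration-response curves fitted.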

human GPR37L1 [5] = test: PRESTO-Tango β-arrestin recruitment, GPR37L1-transfected HTLA cells; type: cell-based; settings: cells expressing GPR37L1 (HTLA)
Procedure, shortened: as §1

human GPR37 [6] = target: T1, human GPR37; test: cAMP production, GPR37-transfected HEK293 cells; type: cell-based; settings: forskolin and/or OCN 30 min, cAMP-Glo Max
Procedure, shortened: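 HEK293 cells were transfected with human GPR37 for 48 h, then seeded on poly-L-lysine-coated plates. They were exposed to forskolin and/or graded OCN for 30 min. cAMP was measured by luminescent cAMP-Glo Max assay. At least four experiments, each in triplicate.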

human GPR37 [7] = target: T1, human GPR37; test: ERK phosphorylation; type: cell-based; settings: OCN 20 nM; GPR37-transfected HEK293 cells; immunoblot
Procedure, shortened: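 Human GPR37 introduced into HEK293 cells by calcium-phosphate transfection, then exposed to OCN 20 nM. Lysates made in RIPA buffer with protease inhibitors and assayed by BCA. 30–50 μg protein run on SDS-PAGE and blotted to PVDF or nitrocellulose. Blocked in 5% milk for 1 h, primary antibody overnight at 4°C, HRP secondary for 1 h at room temperature.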

primary rat OLs [8] = test: cAMP production in primary rat OLs; type: cell-based
Procedure, shortened: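 Rat OPCs were transduced with lentiviral shRNA against GPR37 and kept with CNTF and T3 for 48 h. They were then plated at 1 × 10^4/well on poly-L-lysine. Cells received forskolin plus the test compound at the indicated concentrations for 30 min. Intracellular cAMP was measured by cAMP-Glo Max luminescence to give concentration-response curves. Runs were repeated at least four times, each in triplicate.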

primary rat OLs [9] = test: ERK phosphorylation; type: cell-based
primary rat OPCs = test: OPC proliferation; type: cell-based; settings: OCN 20 nM; EdU incorporation; n = 3 independent experiments
Procedure, shortened: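 Primary rat OPCs (P1–P2 Sprague-Dawley forebrain) were plated on poly-L-lysine at 1 × 10^4/well in 96-well plates. They were treated with the test compound at 20 nM before assessment. Proliferation was read by EdU incorporation with a commercial kit.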

[10] = system: OLs derived from primary rat OPCs; test: OL cell viability; type: cell-based; settings: OCN 0 to 50 nM, up to 72 hours; MTT; n = 3 independent experiments
Procedure, shortened: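 Rat OPCs were plated on poly-L-lysine at 1 × 10^4 per well in 96-well plates, in the presence of CNTF and T3. Cells were exposed to the test compound at 0 to 50 nM, or for up to 72 h. Viability was read with a commercial MTT kit.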

primary rat OLs [11] = test: Myelin PLP1 and MBP expression in primary rat OLs/OPCs in differentiation medium; type: cell-based; settings: n = 3 independent experiments
primary rat OLs [12] = test: Myrf expression in primary rat OLs; type: cell-based; settings: n = 3 independent experiments
Procedure, shortened: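 OPCs came from forebrains of P1–P2 Sprague-Dawley rats. Mixed glia were grown up to 12 days on poly-L-lysine, and microglia were removed by shaking at 200 rpm. OPCs were transduced with lentiviral shRNA against GPR37, then differentiated with CNTF and T3 for 48 h. The resulting OLs were treated with the test compound in differentiation medium for 48 h before analysis.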

OLs from GPR37^−/− mice = test: MBP expression in primary OLs from GPR37^−/− mice; type: cell-based, mouse; settings: OPC from GPR37^−/− mice induced with T3; n = 3 independent experiments
Procedure, shortened: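 Primary OPCs were isolated from P7–P8 GPR37−/− mouse pups. They were differentiated into mature OLs with T3 and CNTF, then treated with the test compound. OPC purity and OL induction were checked with specific markers.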

WT mice = test: ICV delivery of OCN into WT mice: myelin PLP1 and MBP; type: in vivo, mouse; settings: ICV 100 ng/day for 10 days, n ≥ 6
Procedure, shortened: (§2)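 Synthesized mouse OCN at 100 ng/day, or PBS, was infused ICV for 10 days before analysis. Tissue protein was extracted in RIPA buffer with protease inhibitors and quantified by BCA. Then 30 to 50 μg was run on SDS-PAGE and blotted. Blots were blocked in 5% milk for 1 h, incubated with primary antibody overnight at 4°C, then with HRP-secondary for 1 h at room temperature.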

GPR37^−/− mice = test: ICV delivery of OCN into GPR37^−/− mice: myelin PLP1 and MBP; type: in vivo, mouse; settings: ICV 100 ng/day for 10 days, n ≥ 6
Procedure, shortened: as §2

OCN^−/− mice [13] = test: Hot plate test; type: in vivo; settings: mouse OCN 50 ng/g i.p. for 10 days, hot plate 53°C, n ≥ 6
Procedure, shortened: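 Mice aged 8 weeks were placed on a hot plate held at 53°C. Latency was scored as the time to lick or flick a hind paw, or to jump. The plate temperature was calibrated to give a withdrawal response within 10 to 15 s in control mice. OCN−/− mice received synthesized mouse OCN at 50 ng/g body weight i.p. for 10 days before testing.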

[14] = ref [15]–[18]; cited from earlier work
neurons = neurons (DRN, MRN, VTA, CA3); ref [16], [22], [51]; cited from earlier work
human GPR37 [15] = target: T1, human GPR37; test: Intracellular calcium; type: cell-based; settings: then OCN, GPR37-transfected HEK293-GCaMP6s cells
Procedure, shortened: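 HEK293 cells stably expressing GCaMP6s (made by lentiviral infection of HEK293T) were transfected with human GPR37 for 48 h. Medium was swapped for HBSS with Ca2+/Mg2+ and cells held at 37°C for 30 min. Pretreatment was anti-GPR37 antibody or pertussis toxin, then OCN 20 nM. GCaMP6s fluorescence was imaged at 1 s intervals.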

human GPR37L1 [16] = test: Saturation binding of biotinylated OCN, GPR37L1-transfected cells; settings: 2 hours at 37°C
Procedure, shortened: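 HEK293T cells were transfected with GPR37L1 and replated on poly-L-lysine at 36 h. After 24 h they received serial dilutions of biotinylated OCN in 0.5% BSA/Ca2+/Mg2+ PBS for 2 h at 37°C. Cells were then washed, fixed in 4% PFA, permeabilised with 0.3% Triton, given extra-avidin peroxidase for 30 min and TMB, and read at 450 nm. Nonspecific binding used 100 μM unlabelled OCN; specific binding was total minus nonspecific; Kd came from saturation curves.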

YLGASVPSPDPLEPTREQCELNPACDELSDQYGLKTAYKRIYGITI [mouse OCN]
BrdU^+/CC1^+ differentiation OLs (OCN^−/− mice [1]; CC of OCN^−/− mice): decreased | CC1^+ cells (OCN^−/− mice [1]; CC of OCN^−/− mice): decreased | numbers of BrdU^+/PDGFRα^+ proliferative OPCs (OCN^−/− mice [1]; CC of OCN^−/− mice): rarely affected | numbers of total PDGFRα^+ OPCs (OCN^−/− mice [1]; OCN^−/− mice): rarely affected | expression of myelin PLP1 and MBP (OCN^−/− mice [1]; white matter regions (CC, SC) of OCN^−/− mice, n = 6): decreased | OCN level in CC and SC [2]: significant increase

biotinylated osteocalcin (OCN), species not stated (peptide)
Kd [3]: 14.1 nM

osteocalcin (YLGASVPSPDPLEPTREQCELNPACDELSDQYGLKTAYKRIYGITI; biotin (Biotin Protein Labeling Kit, Roche; sites not stated)) [OCN]
luciferase activity (β-arrestin recruitment) (human GPR37 [4]): dose-dependent increase | luciferase responses (β-arrestin recruitment) (human GPR37L1 [5]): failed to exert luciferase responses | cAMP production (human GPR37 [6]): significantly inhibited cAMP production | ERK phosphorylation (human GPR37 [7]): stimulated ERK phosphorylation | OCN-induced inhibition of intracellular cAMP production with GPR37 silenced (primary rat OLs [8]; GPR37 shRNA): substantially prevented | intracellular cAMP level (primary rat OLs [8]; forskolin and OCN 30 min): reduction of the intracellular cAMP level | ERK phosphorylation (primary rat OLs [9]; myelinating primary rat OLs): boost of ERK phosphorylation | OPC proliferation (primary rat OPCs): no effects | OL cell viability [10]: no effects | OCN's suppression of the MBP level with GPR37L1 silenced (primary rat OLs [11]; primary rat OLs, GPR37L1 shRNA): unable to inhibit OCN’s suppression of the MBP level | expression of myelin PLP1 and MBP (primary rat OLs [11]; primary rat OPCs in differentiation medium, immunoblot, immunostaining): dose-dependent reduction | down-regulation of Myrf by OCN with GPR37 knockdown (primary rat OLs [12]; GPR37 shRNA, OCN 20 nM): abolished | expression of Myrf (primary rat OLs [12]): dose-dependently inhibited | myelin MBP response to OCN, GPR37 absent (OLs from GPR37^−/− mice): unresponsive | expression of myelin PLP1 and MBP in CC (WT mice): significant down-regulation | expression of myelin PLP1 and MBP in CC (GPR37^−/− mice): absent | deficit of thermal sensitivity (paw lick latency) (OCN^−/− mice [13]): partially rescued | ability of crossing the blood-brain barrier [14]: crossing the blood-brain barrier (BBB) | synthesis of monoamine neurotransmitters (neurons): promote the synthesis of monoamine neurotransmitters | synthesis of γ-aminobutyric acid (GABA) (neurons): reduce the synthesis of γ-aminobutyric acid (GABA)

pertussis toxin [PTX, reference compound]
effect of pretreatment on OCN-triggered increase of iCa^2+ (human GPR37 [15]): abolished | effect of pretreatment on OCN-caused reduction of the intracellular cAMP level (primary rat OLs [8]; PTX pretreatment): blocked | effect of pretreatment on OCN-caused boost of ERK phosphorylation (primary rat OLs [9]; PTX pretreatment, primary rat OLs): blocked

{Biotin-Ahx}-YLGASVPSPDPLEPTREQCELNPACDELSDQYGLKTAYKRIYGITI (disulfide 19-25; N-terminus assumed) [biotinylated OCN]
binding to GPR37L1 (human GPR37L1 [16]): bound to GPR37 rather than GPR37L1
